Reference: ChEMBL document CHEMBL1138555, “N-acylated and N,N'-diacylated imidazolidine-2-thione derivatives and N,N'-diacylated tetrahydropyrimidine-2(1H)-thione analogues: synthesis and antiproliferative activity” (Eur J Med Chem, 2009)

system: SNB-19; test: Growth inhibition of human SNB19 cells after 48 hrs by sulforhodamine B assay; type: functional; conditions: SNB-19, 48 h
Summary of the method: (§1)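 NCI in vitro panel screen. Compounds tested at five 10-fold dilutions, 10^-4 to 10^-8 M. Cells in 96-well plates were exposed for the last 48 h of a 72 h incubation. Viability/growth was read by sulforhodamine B protein assay. GI50 is the concentration giving 50% growth inhibition. Values beyond the tested range are reported as greater or less than the maximum or minimum concentration.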

SMILES	GI50 [µM]
CC(=O)C(=CN1CCN(C(=O)c2ccco2)C1=S)C(C)=O	30.1

system: EKVX; test: Growth inhibition of human EKVX cells after 48 hrs by sulforhodamine B assay; type: functional; conditions: not given
Summary of the method: (§2)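 NCI screen panel. Five 10-fold concentrations from 10^-4 to 10^-8 M. Exposure for the last 48 h of a 72 h incubation. Growth estimated by sulforhodamine B protein assay. GI50 is the concentration giving 50% growth inhibition. Where that level was not reached or was exceeded, the value is given as above or below the highest or lowest concentration tested.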

SMILES	GI50 [µM]
CC(=O)C(=CN1CCN(C(=O)c2ccco2)C1=S)C(C)=O	11.2

system: CAKI-1; test: Growth inhibition of human Caki1 cells after 48 hrs by sulforhodamine B assay; type: functional; conditions: CAKI-1, 48 h; summary of the method: as §2

SMILES	GI50 [µM]
CC(=O)C(=CN1CCN(C(=O)c2ccco2)C1=S)C(C)=O	5.2

system: PC-3; test: Growth inhibition of human PC3 cells after 48 hrs by sulforhodamine B assay; type: functional; conditions: PC-3, 48 h; summary of the method: as §2

SMILES	GI50 [µM]
CC(=O)C(=CN1CCN(C(=O)c2ccco2)C1=S)C(C)=O	4.8

system: U-251; test: Growth inhibition of human U251 cells after 48 hrs by sulforhodamine B assay; type: functional; conditions: U-251, 48 h; summary of the method: as §1

SMILES	GI50 [µM]
CC(=O)C(=CN1CCN(C(=O)c2ccco2)C1=S)C(C)=O	4.8

system: HCT-116; test: Growth inhibition of human HCT116 cells after 48 hrs by sulforhodamine B assay; type: functional; conditions: HCT-116, 48 h; summary of the method: as §2

SMILES	GI50 [µM]
CC(=O)C(=CN1CCN(C(=O)c2ccco2)C1=S)C(C)=O	4.1

system: BT-549; test: Growth inhibition of human BT549 cells after 48 hrs by sulforhodamine B assay; type: functional; conditions: BT-549, 48 h; summary of the method: as §2

SMILES	GI50 [µM]
CC(=O)C(=CN1CCN(C(=O)c2ccco2)C1=S)C(C)=O	14

system: OVCAR-4; test: Growth inhibition of human OVCAR4 cells after 48 hrs by sulforhodamine B assay; type: functional; conditions: OVCAR-4, 48 h; summary of the method: as §2

SMILES	GI50 [µM]
CC(=O)C(=CN1CCN(C(=O)c2ccco2)C1=S)C(C)=O	10.6

system: NCI-H460; test: Growth inhibition of human NCI-H460 cells after 48 hrs by sulforhodamine B assay; type: functional; conditions: NCI-H460, 48 h; summary of the method: as §2

SMILES	GI50 [µM]
CC(=O)C(=CN1CCN(C(=O)c2ccco2)C1=S)C(C)=O	1.5

system: TK-10; test: Growth inhibition of human TK10 cells after 48 hrs by sulforhodamine B assay; type: functional; conditions: TK-10, 48 h; summary of the method: as §1

SMILES	GI50 [µM]
CC(=O)C(=CN1CCN(C(=O)c2ccco2)C1=S)C(C)=O	4.2

system: K562; test: Growth inhibition of human K562 cells after 48 hrs by sulforhodamine B assay; type: functional; conditions: K562, 48 h; summary of the method: as §2

SMILES	GI50 [µM]
CC(=O)C(=CN1CCN(C(=O)c2ccco2)C1=S)C(C)=O	38.4

system: SF-268; test: Growth inhibition of human SF268 cells after 48 hrs by sulforhodamine B assay; type: functional; conditions: SF-268, 48 h; summary of the method: as §2

SMILES	GI50 [µM]
CC(=O)C(=CN1CCN(C(=O)c2ccco2)C1=S)C(C)=O	2.6

system: MOLT-4; test: Growth inhibition of human MOLT4 cells after 48 hrs by sulforhodamine B assay; type: functional; conditions: MOLT-4, 48 h; summary of the method: as §2

SMILES	GI50 [µM]
CC(=O)C(=CN1CCN(C(=O)c2ccco2)C1=S)C(C)=O	8.2

system: A549; test: Growth inhibition of human A549 cells after 48 hrs by sulforhodamine B assay; type: functional; conditions: A549, 48 h; summary of the method: as §2

SMILES	GI50 [µM]
CC(=O)C(=CN1CCN(C(=O)c2ccco2)C1=S)C(C)=O	11.2

system: RXF 393; test: Growth inhibition of human RXF393 cells after 48 hrs by sulforhodamine B assay; type: functional; conditions: RXF 393, 48 h; summary of the method: as §2

SMILES	GI50 [µM]
CC(=O)C(=CN1CCN(C(=O)c2ccco2)C1=S)C(C)=O	1.8

system: SK-MEL-5; test: Growth inhibition of human SK-MEL-5 cells after 48 hrs by sulforhodamine B assay; type: functional; conditions: SK-MEL-5, 48 h; summary of the method: as §2

SMILES	GI50 [µM]
CC(=O)C(=CN1CCN(C(=O)c2ccco2)C1=S)C(C)=O	16.6

system: SF-295; test: Growth inhibition of human SF295 cells after 48 hrs by sulforhodamine B assay; type: functional; conditions: SF-295, 48 h; summary of the method: as §2

SMILES	GI50 [µM]
CC(=O)C(=CN1CCN(C(=O)c2ccco2)C1=S)C(C)=O	21.7

system: OVCAR-3; test: Growth inhibition of human OVCAR-3 cells after 48 hrs by sulforhodamine B assay; type: functional; conditions: OVCAR-3, 48 h; summary of the method: as §2

SMILES	GI50 [µM]
CC(=O)C(=CN1CCN(C(=O)c2ccco2)C1=S)C(C)=O	11.4

system: SK-MEL-2; test: Growth inhibition of human SK-MEL-2 cells after 48 hrs by sulforhodamine B assay; type: functional; conditions: SK-MEL-2, 48 h; summary of the method: as §2

SMILES	GI50 [µM]
CC(=O)C(=CN1CCN(C(=O)c2ccco2)C1=S)C(C)=O	3.3

system: MT4; test: Antiproliferative activity against human MT4 cells assessed as reduction of growth by MTT assay; type: functional, cell-based; conditions: not given
Summary of the method: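 MT-4 lymphoblastoid T cells (ATCC) in RPMI 1640 with 10% FCS, penicillin/streptomycin, checked for mycoplasma. 1 × 10⁴ mock-infected cells per well with serial dilutions from a 100 mM DMSO stock. Incubated 4 days at 37 °C, viable cells counted by MTT. IC50 versus untreated controls by linear regression. Mean of three separate experiments.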

SMILES	IC50 [µM]
CC(=O)C(=CN1CCN(C(=O)c2ccco2)C1=S)C(C)=O	4

system: NCI-H322M; test: Growth inhibition of human NCI-H322M cells after 48 hrs by sulforhodamine B assay; type: functional; conditions: not given; summary of the method: as §2

SMILES	GI50 [µM]
CC(=O)C(=CN1CCN(C(=O)c2ccco2)C1=S)C(C)=O	4.7

system: HOP-62; test: Growth inhibition of human HOP62 cells after 48 hrs by sulforhodamine B assay; type: functional; conditions: HOP-62, 48 h; summary of the method: as §2

SMILES	GI50 [µM]
CC(=O)C(=CN1CCN(C(=O)c2ccco2)C1=S)C(C)=O	22

system: HT-29; test: Growth inhibition of human HT-29 cells after 48 hrs by sulforhodamine B assay; type: functional; conditions: HT-29, 48 h; summary of the method: as §2

SMILES	GI50 [µM]
CC(=O)C(=CN1CCN(C(=O)c2ccco2)C1=S)C(C)=O	17.1

system: COLO 205; test: Growth inhibition of human COLO205 cells after 48 hrs by sulforhodamine B assay; type: functional; conditions: COLO 205, 48 h; summary of the method: as §2

SMILES	GI50 [µM]
CC(=O)C(=CN1CCN(C(=O)c2ccco2)C1=S)C(C)=O	23.4

system: SN12C; test: Growth inhibition of human SN12C cells after 48 hrs by sulforhodamine B assay; type: functional; conditions: not given; summary of the method: as §1

SMILES	GI50 [µM]
CC(=O)C(=CN1CCN(C(=O)c2ccco2)C1=S)C(C)=O	2.6
